Test results from ChEMBL document CHEMBL1139646, “Sialyl Lewis(x) analogs based on a quinic acid scaffold as the fucose mimic” (Bioorg Med Chem Lett, 2005).
Active and inactive are the calls of the source. The rule behind the calls is not given here.

Tests used:
Assay type in all cases: cell-based
P-selectin [1] = target: T1, P-selectin (Homo sapiens, UniProt P16109); assay: Inhibition of HL-60 cell adhesion to recombinant human Selectin P
T1 sequence (P16109 whole entry): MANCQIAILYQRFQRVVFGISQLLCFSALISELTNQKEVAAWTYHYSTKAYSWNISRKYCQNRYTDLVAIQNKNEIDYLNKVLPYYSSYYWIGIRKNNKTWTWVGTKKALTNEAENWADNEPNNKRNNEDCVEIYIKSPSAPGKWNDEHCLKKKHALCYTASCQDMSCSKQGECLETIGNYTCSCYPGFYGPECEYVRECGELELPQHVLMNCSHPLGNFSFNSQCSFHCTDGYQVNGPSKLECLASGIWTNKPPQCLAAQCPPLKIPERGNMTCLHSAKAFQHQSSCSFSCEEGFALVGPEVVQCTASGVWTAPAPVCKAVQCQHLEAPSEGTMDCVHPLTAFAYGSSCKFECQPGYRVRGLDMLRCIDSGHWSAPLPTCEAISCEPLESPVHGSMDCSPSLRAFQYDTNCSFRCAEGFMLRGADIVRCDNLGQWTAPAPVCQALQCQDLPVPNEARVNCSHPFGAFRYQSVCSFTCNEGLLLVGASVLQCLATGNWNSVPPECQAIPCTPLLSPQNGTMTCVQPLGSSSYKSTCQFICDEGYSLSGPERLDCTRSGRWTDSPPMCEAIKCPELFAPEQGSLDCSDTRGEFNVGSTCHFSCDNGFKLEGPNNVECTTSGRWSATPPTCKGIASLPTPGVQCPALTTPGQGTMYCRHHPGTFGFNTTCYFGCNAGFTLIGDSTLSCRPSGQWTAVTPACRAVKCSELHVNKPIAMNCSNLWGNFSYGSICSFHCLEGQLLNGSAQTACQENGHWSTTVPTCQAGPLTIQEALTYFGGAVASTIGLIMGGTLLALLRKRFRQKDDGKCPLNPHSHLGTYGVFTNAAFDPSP
Procedure, shortened: (§1)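 Recombinant human E- or P-selectin was coated in DPBS at 3 µg/mL (150 ng per well) for 3 h and blocked 1 h with DPBS/1% BSA. Inhibitor, diluted from 10 mM DPBS stock into Hanks'/20 mM Hepes pH 7.2–7.4/0.2% glucose/1% BSA, was added with 10^5 HL-60 cells for 15 min at room temperature, then washed with CaCl2-containing buffer. Bound cells were lysed and myeloperoxidase was read with o-phenylenediamine/H2O2 for 1 h at A492. Percent inhibition is relative to the no-inhibitor control.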

E-selectin = target: T2, E-selectin (Homo sapiens, UniProt P16581); assay: Inhibition of HL-60 cell adhesion to recombinant human Selectin E; procedure, shortened: as §1
T2 sequence (P16581 whole entry): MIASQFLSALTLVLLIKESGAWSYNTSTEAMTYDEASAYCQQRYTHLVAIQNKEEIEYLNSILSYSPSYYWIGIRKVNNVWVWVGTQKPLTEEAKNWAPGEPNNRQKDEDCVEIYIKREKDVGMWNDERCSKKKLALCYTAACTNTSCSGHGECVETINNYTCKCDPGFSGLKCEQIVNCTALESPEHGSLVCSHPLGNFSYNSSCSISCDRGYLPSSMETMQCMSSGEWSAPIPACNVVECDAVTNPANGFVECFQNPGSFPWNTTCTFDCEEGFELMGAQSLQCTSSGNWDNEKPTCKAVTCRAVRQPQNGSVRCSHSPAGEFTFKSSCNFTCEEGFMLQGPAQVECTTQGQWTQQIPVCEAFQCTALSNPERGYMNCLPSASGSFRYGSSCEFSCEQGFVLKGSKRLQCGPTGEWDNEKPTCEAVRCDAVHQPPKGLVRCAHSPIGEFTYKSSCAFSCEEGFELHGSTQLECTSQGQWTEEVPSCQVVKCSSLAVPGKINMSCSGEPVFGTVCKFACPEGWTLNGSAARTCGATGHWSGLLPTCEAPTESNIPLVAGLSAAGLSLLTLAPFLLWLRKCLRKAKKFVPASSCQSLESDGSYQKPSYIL

[2] = target: T3, E-selectin (Homo sapiens) (UniProt P16581); assay: Inhibition of HL-60 cell adhesion to recombinant human Selectin E at 50 mM; procedure, shortened: as §1
T3 sequence (whole entry): T2 sequence (P16581 whole entry)

[3] = target: T4, P-selectin (Homo sapiens) (UniProt P16109); assay: Inhibition of HL-60 cell adhesion to recombinant human Selectin P at 50 mM
T4 sequence (whole entry): T1 sequence (P16109 whole entry)

P-selectin [4] = target: T1, P-selectin; assay: Inhibition of HL-60 cell adhesion to recombinant human Selectin P; Not active up to 100 mM; procedure, shortened: as §1
[5] = target: T3, E-selectin (Homo sapiens); assay: Inhibition of HL-60 cell adhesion to recombinant human Selectin E at 50 mM; Not active up to 100 mM; procedure, shortened: as §1
[6] = target: T4, P-selectin (Homo sapiens); assay: Inhibition of HL-60 cell adhesion to recombinant human Selectin P at 50 mM; Not active up to 100 mM; procedure, shortened: as §1

| Compound | IC50 (P-selectin [1]) | IC50 (E-selectin; read-out: IC50) | inhibition [2] | inhibition [3] | IC50 (E-selectin; hl-60) | IC50 (P-selectin [4]) | inhibition [5] | inhibition [6] |
| --- | --- | --- | --- | --- | --- | --- | --- | --- |
| CCC(C)[C@H](NC(=O)[C@]1(O)C[C@@H](O)[C@@H](O)[C@H](O)C1)C(=O)O (some centres not stated) | 19 mM | > 50 mM | 44% | 92% |  |  |  |  |
| C[C@H](NC(=O)[C@]1(O)C[C@@H](O)[C@@H](O)[C@H](O)C1)C(=O)O | > 50 mM | > 50 mM | 30% | 8% |  |  |  |  |
| O=C(O)CC[C@H](NC(=O)[C@]1(O)C[C@@H](O)[C@@H](O)[C@H](O)C1)C(=O)O | 21 mM | > 50 mM | 43% | 86% |  |  |  |  |
| O=C(O)[C@]1(O)C[C@@H](O)[C@@H](O)[C@H](O)C1 [QUINIC ACID] |  |  |  |  | Not Active | Not Active | inactive | inactive |
| O=C(O)CCCNC(=O)[C@]1(O)C[C@@H](O)[C@@H](O)[C@H](O)C1 | 40 mM | > 50 mM | 40% | 83% |  |  |  |  |
| O=C(O)[C@H](CO)NC(=O)[C@]1(O)C[C@@H](O)[C@@H](O)[C@H](O)C1 | 19.5 mM | > 50 mM | 46% | 88% |  |  |  |  |
| O=C(O)CCCCCNC(=O)[C@]1(O)C[C@@H](O)[C@@H](O)[C@H](O)C1 | > 50 mM | > 50 mM | 31% | 14% |  |  |  |  |
| O=C(O)CNC(=O)[C@]1(O)C[C@@H](O)[C@@H](O)[C@H](O)C1 | > 50 mM | > 50 mM | 38% | 38% |  |  |  |  |
